{
  "source": "paper PMC4273560",
  "about": "(Neurobiology of disease, 2014)",
  "key": {"JAM-A [1]": {"target": "T1, JAM-A (Mus musculus, UniProt O88792)", "T1 sequence (O88792 27-300)": "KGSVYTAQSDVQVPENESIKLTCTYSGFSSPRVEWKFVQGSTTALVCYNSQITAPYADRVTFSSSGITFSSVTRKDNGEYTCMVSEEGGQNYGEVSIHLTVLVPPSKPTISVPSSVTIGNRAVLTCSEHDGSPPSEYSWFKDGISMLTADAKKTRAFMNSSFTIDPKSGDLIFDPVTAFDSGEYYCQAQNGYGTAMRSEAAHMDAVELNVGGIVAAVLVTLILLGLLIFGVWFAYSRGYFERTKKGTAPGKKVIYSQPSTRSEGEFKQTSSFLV", "type": "binding", "outline": "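mBMEC (first passage) plated in 96-well plates and incubated with a constant level of FITC-labelled peptide plus increasing unlabelled peptide. Cells washed 3× and fixed in 4% paraformaldehyde for 15 min at room temperature. Fluorescence read on a plate reader. Percent inhibition plotted against concentration and IC50 read from the curve. Three independent experiments.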"}, "[2]": {"test_system": "neutrophils and monocytes in blood", "settings": "mouse, in vivo"}, "[3]": {"test": "Physiological variables of mice before, during and 6 hrs after tMCAO", "type": "in vivo, mouse", "settings": "ip injection, n = 10"}, "BBB, FITC-inulin": {"test_system": "BBB, FITC-inulin", "settings": "mouse, in vivo"}, "mBMEC": {"test_system": "mBMEC", "type": "cell-based, mouse", "settings": "12 h"}, "mBMEC monolayers": {"test_system": "mBMEC monolayers", "test": "In vitro permeability of mBMEC monolayers to inulin", "type": "cell-based, mouse", "settings": "JAM-Ap 0.1–1000 μg/ml, 0–72 h"}, "CD31 + brain microvessel": {"test_system": "CD31 + brain microvessel", "settings": "mouse, in vivo"}, "ICAM-1 [4]": {"test_system": "ICAM-1", "test": "Cross binding of JAM-Ap-FITC to ICAM-1", "set-up": "species or system mouse", "settings": "increasing concentrations of anti-ICAM-1 antibody; presence and absence of JAM-A", "outline": "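bEnd.3 JAM-A-knockdown cells (stable shRNA) and JAM-A-expressing mBMEC in 96-well plates were primed with IL-1β plus TNF-α for 6 h or OGD/reoxygenation for 24 h in DMEM. They then received FITC-peptide with or without increasing anti-ICAM-1 antibody in D-PBS for 30 min at 4 °C. Cells washed 3×, fixed in 4% paraformaldehyde, and fluorescence read. FITC-scrambled peptide served as control.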"}, "JAM-A [5]": {"target": "T1, JAM-A", "settings": "brain endothelial cells; ref Stamatovic et al., 2012; cited from earlier work"}, "ICAM-1 [6]": {"test_system": "ICAM-1", "test": "Cell-based ELISA, ICAM-1 surface expression on mBMEC", "set-up": "species or system mouse", "settings": "CCL2 100 ng/ml"}, "JAM-A [7]": {"target": "T1, JAM-A", "test": "Cell-based ELISA, JAM-A surface expression on mBMEC", "settings": "CCL2 100 ng/ml; 2 and 24 h; p < 0.001"}},
  "note": "“Also recorded” adds a separate entry of the source. Ends that are not written are not given here. Peptide text beside a SMILES is read from it. * marks the point of attachment. FITC = O=C1OC2(c3ccc(O)cc3Oc3cc(O)ccc32)c2ccc(NC(=S)*)cc21",
  "data": [
    {"molecule": "NPKSTRAFSNDDYVLNPTTG [JAM-Ap]", "values": [
      {"measurement": "IC50", "setting": "JAM-A [1]", "value": 0.025, "unit": "µM"},
      {"measurement": "blood MO (monocytes)", "setting": "[2]", "value": "3.95 10^8"},
      {"measurement": "blood PMN", "setting": "[2]", "value": "0.99 10^9/l"},
      {"measurement": "Glucose", "setting": "[3]; 15 min MCAO", "value": "142 ± 6", "unit": "g/dL"},
      {"measurement": "PCO2", "setting": "[3]; 15 min MCAO", "value": "34±2"},
      {"measurement": "PO2", "setting": "[3]; 15 min MCAO", "value": "110±7"},
      {"measurement": "pH", "setting": "[3]; 15 min MCAO", "value": "7.32±0.012"},
      {"measurement": "rCBF", "setting": "[3]; 15 min MCAO", "value": "13±2", "unit": "%"},
      {"measurement": "Glucose", "setting": "[3]; 6 hr post-tMCAO", "value": "128 ± 9", "unit": "g/dL"},
      {"measurement": "PCO2", "setting": "[3]; 6 hr post-tMCAO", "value": "36±1"},
      {"measurement": "PO2", "setting": "[3]; 6 hr post-tMCAO", "value": "115±10"},
      {"measurement": "pH", "setting": "[3]; 6 hr post-tMCAO", "value": "7.36±0.018"},
      {"measurement": "rCBF", "setting": "[3]; 6 hr post-tMCAO", "value": "100±1", "unit": "%"},
      {"measurement": "Glucose", "setting": "[3]; before", "value": "135 ± 3", "unit": "g/dL"},
      {"measurement": "PCO2", "setting": "[3]; before", "value": "32±2"},
      {"measurement": "PO2", "setting": "[3]; before", "value": "123±5"},
      {"measurement": "pH", "setting": "[3]; before", "value": "7.36±0.03"},
      {"measurement": "rCBF", "setting": "[3]; before", "value": "100±0", "unit": "%"},
      {"measurement": "BBB permeability in control mice", "setting": "BBB, FITC-inulin", "value": "no effect on permeability"},
      {"measurement": "cell viability after treatment", "setting": "mBMEC", "value": "> 99", "unit": "%"},
      {"measurement": "effect on barrier permeability to inulin (5 kDa), in vitro", "setting": "mBMEC monolayers", "value": "no effect on barrier permeability to inulin"}
    ]},
    {"molecule": "CC(C)C[C@H](NC(=O)[C@@H](NC(=O)[C@H](Cc1ccc(O)cc1)NC(=O)[C@H](CC(=O)O)NC(=O)[C@H](CC(=O)O)NC(=O)[C@H](CC(N)=O)NC(=O)[C@H](CO)NC(=O)[C@H](Cc1ccccc1)NC(=O)[C@H](C)NC(=O)[C@H](CCCNC(=N)N)NC(=O)[C@@H](NC(=O)[C@H](CO)NC(=O)[C@H](CCCCNC(=S)Nc1ccc2c(c1)C(=O)OC21c2ccc(O)cc2Oc2cc(O)ccc21)NC(=O)[C@@H]1CCCN1C(=O)[C@@H](N)CC(N)=O)[C@@H](C)O)C(C)C)C(=O)N[C@@H](CC(N)=O)C(=O)N1CCC[C@H]1C(=O)N[C@H](C(=O)N[C@H](C(=O)NCC(=O)O)[C@@H](C)O)[C@@H](C)O", "note": "[JAM-Ap-FITC] (H-NPK(FITC)STRAFSNDDYVLNPTTG-OH; N-terminus and C-terminus assumed)", "values": [
      {"measurement": "accumulation at luminal side of CD31 + brain microvessel", "setting": "CD31 + brain microvessel", "value": "high accumulation"},
      {"measurement": "association with CD45 + cells in brain", "setting": "CD31 + brain microvessel", "value": "not associated with CD45 + cells"},
      {"measurement": "nonspecific trapping in ischemic lesion", "setting": "CD31 + brain microvessel", "value": "comparable with labeled control peptide (cp), at the level of threshold"},
      {"measurement": "accumulation in liver and lung microvessels or tissue", "setting": "CD31 + brain microvessel; ip", "value": "did not detect significant amount"},
      {"measurement": "binding affinity for ICAM-1", "setting": "ICAM-1 [4]", "value": "very low binding affinity"}
    ]},
    {"molecule": "CCL2: chemokine CCL2 (PeproTech)", "values": [
      {"measurement": "JAM-A relocalization", "setting": "JAM-A [5]", "value": "JAM-A became relocalized from the lateral to the apical membrane of brain endothelial cells"},
      {"measurement": "ICAM-1 surface expression", "setting": "ICAM-1 [6]", "value": "surface expression was also increased; also recorded: A similar degree of surface accumulation"},
      {"measurement": "cell surface (apical) expression of JAM-A", "setting": "JAM-A [7]", "value": "increased apical membrane JAM-A expression; also recorded: an increase in cell surface (apical) expression of JAM-A"}
    ]}
  ]
}
